Compounds with a hit are over-represented: about 2% of the library has one in this group of screens.
C8 TRAIL sens: viability loss with TRAIL in NB7+C8 cells, primary screen, TRAIL sensitizer project, cell-based, ATPlite luminescence; AID 624354, 2012; inhibition (viability loss, TRAIL sensitization), % at 10 µM; actives 1% (n = 360,000);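 active = compounds causing at least 50% loss of cell viability in the single-dose screen, relative to plate controls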
FLuc inh counter: firefly luciferase enzyme inhibitors, primary screen, artefact control for luciferase-based inhibitor screens, biochemical, luminescence, ATPLite; 10 min; inhibition, % at 10 µM; actives 1.5% (n = 200,000);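 active = inhibition above about 50% when tested at 10 µM, limit read from the data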
FLuc stim CS: FLuc activators, initial screening, artefact control for FLuc-dependent activation tests, biochemical, ATPlite luminescence; AID 1027, 2008; activation factor at 10 µM; ATPlite luciferase biochemical, 10 min; 0 = ATP-free wells, 1 = DMSO control; Luciferin 4-monooxygenase (Photinus pyralis), P08659; 200,000 tested, under 10 active;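 active = luciferase activation factor, scaled between plate controls, of at least 2 with compound at 10 µM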
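Material: Luciferase/luciferin reagent mix | Doses: Test compounds dosed from 2 mM stocks in 100% DMSO | Timing: 10 min incubation after luciferase reagent addition, room temperature | Measured by: Luminescence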
PPC-1+TRAIL kill: compounds killing PPC-1 cancer cells with TRAIL present, primary screen, TRAIL potentiator project, ATPLite luminescence, uHTS; PPC-1 cells + TRAIL, ATPLite viability luminescence; cell killing (% activity), % at 4 µM or 5 µM; actives 0.41% (n = 220,000); AID 1443, 2008;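 active = cell killing above 50% in the first pass at 4 µM, then a duplicate retest at 5 µM averaging 50% or more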
HSP90 refold inh: HSP90 inhibitors, primary screen, cell lysate, luminescence; Rabbit reticulocyte lysate, luciferase refolding luminescence, 3 h; AID 1789, 2009; inhibition, % at 5.6 µM; actives 0.91% (n = 290,000); Heat shock protein HSP 90 (rabbit reticulocyte lysate; luciferase refolding);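 active = inhibition above the screen-wide mean plus 3 SD, computed separately per campaign, cut at about 16% in these data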;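 also: inhibitors lower the luminescence because luciferase stays unfolded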
Numbers stand for hits; - = inactive; . = no result shown.

SMILES	C8 TRAIL sens	FLuc inh counter	FLuc stim CS	PPC-1+TRAIL kill	HSP90 refold inh
C/C(=N\NC(=O)c1cc(C(C)C)[nH]n1)c1ccco1	-	79.0	-	-	-
CCOc1cccc2sc(N(CCCN(C)C)C(=O)c3ccc(S(=O)(=O)N(C)c4ccccc4)cc3)nc12	-	-	-	-	-
O=C(Nc1nccs1)c1cc(S(=O)(=O)N2CCOCC2)ccc1Cl	-	-	-	60	.
CN(C)C(=S)Oc1ccccc1C1(C)OCCO1	-	.	.	.	.
CC1CN(C(=O)CCC(=O)NCCCN2C(C)CCCC2C)c2ccccc2O1 (stereo not drawn)	-	.	.	.	-
COc1ccc(NC(=O)C2(C)CCN2Cc2cccc(OC)c2OC)cc1OC (stereo not drawn)	-	.	.	.	.
Nc1c(C(=O)N2CCOCC2)sc2nc3c(cc12)CCCC3	57	.	.	.	-
O=c1c2ccccc2oc2cc(C#CC3(O)CCCCC3)ccc12	79	.	.	.	.
Cc1cc(C2=NNC(=Nc3ccccc3)SC2)c(C)n1C	-	61	-	-	-
CN(Cc1cnc2nc(N)nc(N)c2n1)c1ccc(C(=O)NC(CCC(=O)O)C(=O)O)cc1C(F)(F)F (stereo not drawn)	82	.	.	.	.
CCc1ccccc1NC1=NCC(=O)N1Cc1ccc2c(c1)OCO2	-	-	-	-	-
COCc1cn(CC[C@@H]2CC[C@@H](NC(=O)Nc3ccc4c(c3)OCO4)[C@@H](CO)O2)nn1	-	.	.	.	.
COc1ccc(/C=C2\CN(Cc3ccccc3)C/C(=C\c3ccc(OC)c(O)c3)C2=O)cc1O	-	.	.	.	18.5
Cc1cc(C(=O)NNc2ccc(F)cc2F)no1	-	.	.	-	-
CCc1c(C)c(C#N)c2nc3ccccc3n2c1Cl	.	-	-	60	-
COc1ccccc1Cc1c(-c2ccccc2)nc2c(C)cc(Br)cn12	-	.	.	.	.
Cc1cnc(NC(=O)c2c(O)c3cccc4c3n(c2=O)CCC4)s1	.	-	-	-	-
Cc1nnc(NC(=O)c2ccc3c(c2)C(=O)N(CC2CCCO2)C3=O)s1 (stereo not drawn)	-	67.1	-	-	-
Cn1c(=NC(=O)COc2ccccc2)sc2ccccc21	-	-	-	-	-
CC(O)(c1cccnc1)c1nc(/C=C/c2ccccc2)cs1 (stereo not drawn)	-	.	.	.	.
c1ccc(CNCCC(Cc2ccccc2)c2ccco2)cc1 (stereo not drawn)	-	.	.	-	-
Cc1ccc(/C=N/NC(=O)c2nn(C)cc2Cl)cc1	68.2	85.9	-	-	-
O=C(Nc1cccc([N+](=O)[O-])c1)c1ccc2ccccc2c1O	54	.	.	-	-
O=C(Nc1ccccc1N1CCOCC1)c1cc2c(s1)CCCCC2	-	65.3	-	-	-
COc1ccc(Nc2nnc(SCC(=O)N3CC(=O)Nc4ccccc43)s2)cc1	-	55.4	-	-	-
SMILES	C8 TRAIL sens	FLuc inh counter	FLuc stim CS	PPC-1+TRAIL kill	HSP90 refold inh
O=C(Nc1ccc(N2CCN(Cc3ccccc3F)CC2)cc1)c1ccc([N+](=O)[O-])o1	89	.	.	.	-
O=C(Oc1c(CN2CCOCC2)cc(Cl)c2cccnc12)c1ccccc1Cl	54	-	-	-	-
CCN(CC(=O)N1CCc2ccccc2C1)S(=O)(=O)c1ccc2ccccc2c1	54.6	-	-	-	-
CCn1nnc(NC(=O)c2cccnc2)n1	-	-	-	-	-
CCN1/C(=C/C(C)=C/c2sc3ccccc3[n+]2CC)Sc2ccccc21	50	-	-	-	-
Cc1ccc(S(=O)(=O)Oc2ccccc2-c2ccccc2)cc1	-	.	.	.	.
Nc1ncnc2c(C3OC(CO)C(O)C3O)scc12 (stereo not drawn)	57	.	.	.	.
Cc1c(OCC(=O)NCC2CCC(C(=O)NCCCO)CC2)ccc2c(-c3ccccc3)cc(=O)oc12 (stereo not drawn)	-	.	.	.	-
CCOC(=O)NC(=S)Nc1ccc(OC)cc1	-	-	-	-	-
O=C(Nc1ccc2c(c1)nc1n2CCOC1)c1ccco1	-	-	-	-	-
Cc1ccc(S(=O)(=O)NCC(=O)N(CC(=O)NCc2ccco2)Cc2ccco2)cc1	-	-	-	-	-
Cc1cccc(NC(=S)NNC(=O)c2ccc3c(c2)OCO3)c1	50	79	-	-	-

Bioassay records from PubChem.
